Data taken from PMC10796979 (The Journal of Biological Chemistry, 2023).

What was measured:
[1] = target: T1, C3aR1 (Homo sapiens, UniProt Q16581); assay: Gi/o-mediated cAMP inhibition Glosensor assay; assay type: cell-based
T1 sequence (Q16581 1-482): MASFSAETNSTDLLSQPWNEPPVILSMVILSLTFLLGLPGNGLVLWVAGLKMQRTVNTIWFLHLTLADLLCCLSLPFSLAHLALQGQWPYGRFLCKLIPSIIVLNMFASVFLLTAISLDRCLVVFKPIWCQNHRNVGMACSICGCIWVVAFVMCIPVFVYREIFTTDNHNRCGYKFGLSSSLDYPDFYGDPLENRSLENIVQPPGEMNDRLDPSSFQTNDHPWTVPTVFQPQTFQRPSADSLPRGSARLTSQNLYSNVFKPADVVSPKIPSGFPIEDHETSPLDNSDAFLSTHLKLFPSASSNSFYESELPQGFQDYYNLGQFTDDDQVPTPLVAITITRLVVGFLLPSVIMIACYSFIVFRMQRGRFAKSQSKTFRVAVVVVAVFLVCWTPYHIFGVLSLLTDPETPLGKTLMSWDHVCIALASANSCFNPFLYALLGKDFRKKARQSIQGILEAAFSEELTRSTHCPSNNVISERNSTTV

[2] = system: 3T3-L1 cells; assay: Fluo-4 calcium influx assay in 3T3-L1 cells; assay type: cell-based
Summary of the method: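 3T3-L1 cells plated at 60% confluency on collagen-coated chamber slides. Next day, medium replaced with HBSS and cells loaded with 2.5 μM Fluo-4 AM for 30 min. Single cells imaged every second for 3 min, with treatment added at 30 s; UTP served as positive control. AUC over the first 60 s taken after background removal, with each cell normalised to its basal intensity. Values were normalised to control and rescaled to 0–1.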

[3] = target: T1, C3aR1; assay: C3aR1 β-arrestin1 recruitment BRET assay; assay type: cell-based
Summary of the method: (§1)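 HEK293T co-transfected 1:3:15 with C-terminal Rluc8-tagged C3aR1, GRK2 and N-terminal Venus-β-arrestin1 or Venus-β-arrestin2, then plated overnight in DMEM with 1% dialyzed FBS. Cells washed, then test compound (3×) added in HBSS/HEPES buffer, pH 7.4. Coelenterazine h (5 μM final) added 15 min before reading at 485/530 nm, at time points up to 60 min, 37 °C. Net BRET was Venus/Rluc8 corrected against wells lacking Venus-arrestin, plotted against concentration.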

[4] = target: T1, C3aR1; assay: C3aR1 β-arrestin2 recruitment BRET assay; assay type: cell-based
Summary of the method: as §1

[5] = target: T1, C3aR1; assay: ELISA surface expression; assay type: cell-based
[6] = target: T1, C3aR1; assay: C3aR1 G protein dissociation BRET assay; assay type: cell-based
Summary of the method: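 HEK293T co-transfected 1:1:1:1 with Gα-Rluc8, Gβ1, GFP2-Gγ and C3aR1, repeated for each Gα subtype (i, o, z, s, olf, q, 11–15). Cells plated overnight in DMEM with 1% dialyzed FBS. Test compound (3×) added in duplicate in HBSS/20 mM HEPES/0.1% BSA/0.01% ascorbic acid, pH 7.4, for 60 min at 37 °C. Coelenterazine 400a (5 μM final) added for 15 min; read at 400/515 nm. GFP2/Rluc8 ratio fitted by log(agonist)-response; three independent experiments, mean and SEM.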

[7] = system: 3T3-L1 adipocytes; assay: Lipolysis; assay type: cell-based; conditions: 30 min or 3 h incubation
Summary of the method: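 3T3-L1 cells differentiated with insulin-containing medium and used 8–9 days after induction. Serum-starved in KRH buffer, then given ISO 50 nM plus test compound (10 nM to 1 μM) for 30 min or 3 h. Medium heat-inactivated at 60 °C for 20 min, then glycerol measured colorimetrically at 540 nm. Glycerol normalised to Bradford protein and expressed as fold over control in the same experiment. One-way ANOVA with Tukey.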

[8] = target: T2, Complement C3a receptor 1 (C3aR1) fused to Rluc8 on the C-terminus (UniProt Q16581)
T2 sequence: T1 sequence (Q16581 1-482)

| Molecule | activity in FSK-induced Gi/o-mediated cAMP inhibition [1] | induction of calcium influx by the compound alone [2] | β-arrestin1 recruitment potency compared to C3a63-77 [3] | β-arrestin2 recruitment potency compared to C3a63-77 [4] | β-arr2-dependent C3aR1 internalization compared to C3a63-77 [5] | fold more potent to cause G protein dissociation compared to C3a63-77 ([6]; Gi/o/z subtypes) | G protein dissociation activity across Gi/o/z subtypes ([6]; all tested Gi/o/z subtypes) | G protein dissociation at Gs, Gq or G12/13 subtypes ([6]; full screen panel of Gα proteins) | potentiation of adrenergic (ISO)-induced lipolysis [7] | recruitment of Venus-β-arrestin1 to C3aR1-Rluc8 by BRET, EC50 of the agonist [8] | recruitment of Venus-β-arrestin2 to C3aR1-Rluc8 by BRET, EC50 of the agonist [8] |
| --- | --- | --- | --- | --- | --- | --- | --- | --- | --- | --- | --- |
| NC(N)=NCCC[C@H](NC(=O)COCC(c1ccccc1)c1ccccc1)C(=O)O [SB290157] | shows agonist activity | does not induce calcium influx | more potent than C3a63-77 | more potent than C3a63-77 | more potent and efficacious | ~10 fold | robust C3aR1 G protein dissociation agonist activity | no activity | did not potentiate |  |  |
| TLQPPASSRRRHFHHALPPAR [mouse TLQP-21] |  |  |  |  |  |  |  |  |  | 191 nM | 542 nM |
| TLQPPSALRRRHYHHALPPSR [human TLQP-21] |  |  |  |  |  |  |  |  |  |  | 3180 nM |
